Source: PubChem
TRPC4 inh: inhibitors of mouse TRPC4 channel, primary screen, Fluo4 calcium, HEK293 TRPC4beta/mu-opioid cells; DAMGO-evoked Fluo4 calcium flux; hits give low values; Short transient receptor potential channel 4 (Mus musculus), Q9QUQ5; actives 0.39% (n = 300,000); AID 2247, 2010; B-score at 10 µM;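 active = B-score over 3 SD under the library average, no early fluorescence shift, positive overall ratio signal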
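material = TRPC4beta/mu-opioid receptor HEK293 cell line | probe or stimulus = sequential submaximal and maximal DAMGO stimulation | compound dosing = one concentration per compound | measured by = Fluo4 Ca2+ flux fluorescence | evaluation = integrated fluorescence ratio relative to baseline, converted to per-well B score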
TRPC6 inh: mouse TRPC6 channel inhibitors, primary screen, cell-based, HEK293, membrane potential dye; Short transient receptor potential channel 6 (Mus musculus), Q61143; B-score at 10 µM; ACh-evoked depolarization; hits give low values; actives 1.1% (n = 310,000);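 active = B-score under library mean minus 3 SD, initial fluorescence not abnormally high, positive integrated signal ratio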;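 also: B-score derived from integrated fluorescence ratio over the kinetic read; more negative B-score means stronger inhibition of depolarization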
Target sequence (Q61143 whole entry, looked up): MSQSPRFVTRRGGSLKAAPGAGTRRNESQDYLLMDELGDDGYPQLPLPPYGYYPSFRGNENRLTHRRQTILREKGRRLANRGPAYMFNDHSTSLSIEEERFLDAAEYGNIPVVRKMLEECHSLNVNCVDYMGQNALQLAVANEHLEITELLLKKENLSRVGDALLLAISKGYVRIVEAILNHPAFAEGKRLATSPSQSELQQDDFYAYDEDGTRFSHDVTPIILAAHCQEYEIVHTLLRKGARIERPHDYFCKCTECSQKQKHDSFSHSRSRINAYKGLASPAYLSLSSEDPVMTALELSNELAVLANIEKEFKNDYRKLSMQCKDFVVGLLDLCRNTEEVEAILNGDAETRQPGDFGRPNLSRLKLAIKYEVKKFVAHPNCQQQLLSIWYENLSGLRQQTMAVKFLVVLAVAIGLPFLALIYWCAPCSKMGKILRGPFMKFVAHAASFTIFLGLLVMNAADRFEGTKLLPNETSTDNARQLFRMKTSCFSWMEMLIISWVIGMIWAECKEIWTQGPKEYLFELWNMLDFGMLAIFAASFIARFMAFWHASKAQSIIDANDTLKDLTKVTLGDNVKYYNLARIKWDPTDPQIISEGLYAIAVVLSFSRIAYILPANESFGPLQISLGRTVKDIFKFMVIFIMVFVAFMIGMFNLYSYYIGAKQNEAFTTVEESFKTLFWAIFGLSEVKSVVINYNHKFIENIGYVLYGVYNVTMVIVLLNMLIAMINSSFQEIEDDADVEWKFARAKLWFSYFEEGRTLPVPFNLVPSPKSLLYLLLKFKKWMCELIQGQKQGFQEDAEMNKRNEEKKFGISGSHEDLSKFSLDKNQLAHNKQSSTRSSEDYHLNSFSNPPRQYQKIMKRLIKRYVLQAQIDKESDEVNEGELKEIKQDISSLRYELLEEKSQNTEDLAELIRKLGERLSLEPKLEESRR
TRPC4 potent: positive allosteric modulators of TRPC4, primary screen, cell-based, mouse TRPC4beta, HEK293 mu-opioid, Fluo-4 calcium; Short transient receptor potential channel 4 (Mus musculus), Q9QUQ5; DAMGO EC20, Fluo-4 Ca2+ flux; hits give high values; B-score at 10 µM; actives 0.42% (n = 310,000);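 active = B-score of calcium response area above 5 SD of library B-scores, with initial fluorescence ratio within 5 SD of library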
TRPC6 act: mouse TRPC6 channel activators, primary screen, cell-based, HEK293, membrane potential dye; Short transient receptor potential channel 6 (Mus musculus), Q61143; actives 0.13% (n = 310,000); B-score at 10 µM; HEK293-TRPC6 membrane potential dye fluorescence; hits give high values;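 active = B-score of the integrated fluorescence ratio above library mean plus 3 SD, and starting fluorescence ratio within library mean plus 5 SD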;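 also: higher score means more depolarization so channel activation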
TRPC4 agonist: activators of mouse TRPC4 channel, primary screen, Fluo4 calcium, HEK293 TRPC4beta/mu-opioid cells; Short transient receptor potential channel 4 (Mus musculus), Q9QUQ5; Fluo4 calcium fluorescence; hits give high values; B-score at 10 µM; actives 0.49% (n = 310,000); AID 2237, 2010;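 active = B-score above 5 SD of library B-scores, and initial fluorescence ratio not above library mean plus 5 SD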;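 also: positive B-score marks a calcium rise read as TRPC4 activation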
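Incubation: 45 min room-temperature Fluo4 loading, 110 s read / System: HEK293 cells stably co-expressing mouse TRPC4beta and mu-opioid receptor / Signal: Fluo4 fluorescence, kinetic / Control set: buffer (low) and maximal DAMGO (high) / Measure: integrated baseline-normalised fluorescence ratio, converted to per-well B score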
TRPC4 spec 2: mouse TRPC4 off-target activity of TRPC6 inhibitors, second screen; HEK293 TRPC4/MOR, membrane potential dye fluorescence; channel activated by saturating DAMGO dose; shares compounds with TRPC6 inh; AID 2776; actives 42% (n = 920); inhibition, % at 10 µM;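 active = compounds whose fluorescence signal differed from control wells by over 3 SD, either direction, in both duplicate plates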
TRPC4 spec: mouse TRPC4 modulation by TRPC6 hits, confirmation, selectivity assay for TRPC6 inhibitor project, cell-based, HEK293 TRPC4/mu-opioid, membrane potential dye; shares compounds with TRPC6 inh; membrane potential fluorescence; activity change, negative = inhibition, % at 10 µM; actives 61% (n = 920);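 active = rise or fall in signal beyond 3 SD of buffer-only wells in both replicate plates, either sign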;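 also: integrated kinetic ratio of fluorescence range over baseline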
HEK293 MPD ctr 2-1: nonspecific membrane potential effects, parental HEK293, confirmation, counter-screen for TRPC6 inhibitor project, cell-based, second counter screen | shares compounds with TRPC6 inh | parental HEK293 membrane potential dye fluorescence; maximal acetylcholine challenge after compound addition | signal change vs control, % at 10 µM | actives 31% (n = 920);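 active = membrane potential signal moving either way by over 3 SD of the maximum-effect control, in both duplicate plates, meaning non-specific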
HEK293 MPD ctr-1: membrane potential modulation in parental HEK293, confirmation, counter-screen for TRPC6 inhibitor project, cell-based; shares compounds with TRPC6 inh; parental HEK293 membrane potential dye fluorescence; membrane potential signal change, % at 10 µM; actives 60% (n = 920); AID 2780, 2010;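 active = membrane potential signal shifting up or down by more than 3 SD of buffer-only wells, on both duplicate plates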
HEK293 MPD ctr-2: parental HEK293 membrane potential modulation, confirmation, counter-screen for TRPC6 modulator project, cell-based; shares compounds with TRPC6 inh; membrane potential dye fluorescence; membrane potential signal change, % at 10 µM; actives 51% (n = 2,400);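 active = membrane potential signal moves up or down beyond 5 SD from buffer-only wells, on both duplicate plates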
HEK293 MPD ctr 2-2: parental HEK293 nonspecific activity of TRPC6 modulators, second screen | shares compounds with TRPC6 inh | membrane potential dye fluorescence; after compound, maximal acetylcholine stimulation | inhibition, % at 10 µM | actives 14% (n = 2,400);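 active = membrane potential signal drops by more than 5 SD from the mean control signal, in both duplicate plates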
TRPC4/MOR mod: TRPC4 modulation by TRPC6 hit compounds, confirmation, selectivity assay for TRPC6 modulator project, cell-based, HEK293 TRPC4/mu-opioid, membrane potential dye, mouse; shares compounds with TRPC6 inh; membrane potential fluorescence; percent change from control (negative = decrease, positive = increase), % at 10 µM; actives 69% (n = 2,400); AID 488927, 2010;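 active = membrane potential signal moved up or down beyond 5 SD of buffer control wells, in both duplicate plates, actives on both sides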
TRPC4/MOR inh 2: mouse TRPC4 off-target activity of TRPC6 modulators, second screen; AID 488928; HEK293 TRPC4/mu-opioid, membrane potential dye fluorescence; stimulated with maximal-effect DAMGO; inhibition, % at 10 µM; shares compounds with TRPC6 inh; actives 55% (n = 2,400);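 active = drop in membrane potential signal beyond 5 SD of the control wells in both duplicate plates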;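 also: TRPC4 counter screen for TRPC6 hits run under conditions tuned for TRPC6 not TRPC4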
TRPC6 block conf: mouse TRPC6 channel inhibitors, confirmation, HEK293 cells, membrane potential dye, duplicate; shares compounds with TRPC6 inh; ACh-evoked depolarization; inhibition, % at 10 µM; actives 43% (n = 3,300);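 active = fluorescence ratio falls more than 5 SD below the full-stimulation control mean, in both duplicate runs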;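 also: integrated fluorescence ratio of peak minus minimum over baseline after agonist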
TRPC6 act confirm: mouse TRPC6 channel activators, confirmation, HEK293 cells, membrane potential dye, duplicate; shares compounds with TRPC6 inh; HEK293-TRPC6 membrane potential dye fluorescence, FDSS; activation, % at 10 µM; actives 11% (n = 2,800); AID 488961, 2010;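 active = ratio signal rise beyond 5 SD above unstimulated control wells' mean, seen in both duplicate runs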
Large screens that a line does not name were inactive (follow-up assays come after a bar, where shown). In the library only some 2.3% were active in any assay of this set; here they are far more common.

O=C(Cn1c(-c2ccccc2)c[n+]2ccsc12)c1ccccc1	TRPC4 inh -11, TRPC6 inh -5.3 | HEK293 MPD ctr-2 inactive | HEK293 MPD ctr 2-2 inactive | TRPC4/MOR mod 16% | TRPC4/MOR inh 2 58% | TRPC6 block conf inactive | TRPC6 act confirm inactive
COc1ccc(NC(=O)Cn2nnc(-c3ccccc3NS(=O)(=O)c3ccccc3)n2)cc1	none
Cc1ccc(N2CC(C(=O)Nc3ccc(S(=O)(=O)Nc4ncccn4)cc3)CC2=O)cc1C (stereo unspecified)	none
Cc1nc(NCc2ccccn2)c2ccccc2n1	none
O=C(c1ccc2[nH]c(=O)c(=O)[nH]c2c1)N1CCc2ccccc21	none
COc1ccc(CN2C(=O)CCCc3ccccc32)cc1	TRPC6 inh -5.7 | HEK293 MPD ctr-2 inactive | HEK293 MPD ctr 2-2 inactive | TRPC4/MOR mod inactive | TRPC4/MOR inh 2 inactive | TRPC6 block conf inactive | TRPC6 act confirm inactive
CC(=NCCCn1ccnc1)c1c(C)[nH]n(-c2ccc([N+](=O)[O-])cc2)c1=O	TRPC6 inh -5.5 | HEK293 MPD ctr-2 -208% | HEK293 MPD ctr 2-2 inactive | TRPC4/MOR mod -42% | TRPC4/MOR inh 2 37% | TRPC6 block conf inactive | TRPC6 act confirm inactive
